From ChEMBL document CHEMBL3745597, “Fragment-Based Discovery of Subtype-Selective Adenosine Receptor Ligands from Homology Models” (J Med Chem, 2015) come the findings set out here.

One experiment addresses T1, Adenosine receptor A1 (Homo sapiens, UniProt P30542).
T1 sequence (P30542 whole entry): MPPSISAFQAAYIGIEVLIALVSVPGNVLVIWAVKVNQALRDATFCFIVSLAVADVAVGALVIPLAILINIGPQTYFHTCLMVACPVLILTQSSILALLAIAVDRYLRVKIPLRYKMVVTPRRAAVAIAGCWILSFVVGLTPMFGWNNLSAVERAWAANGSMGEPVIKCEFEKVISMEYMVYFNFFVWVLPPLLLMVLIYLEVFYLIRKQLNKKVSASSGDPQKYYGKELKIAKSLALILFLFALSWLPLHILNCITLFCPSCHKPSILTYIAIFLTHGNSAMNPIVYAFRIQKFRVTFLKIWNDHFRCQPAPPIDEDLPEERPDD
The experiment is described as follows: Displacement of CA200645 from human adenosine A1 receptor expressed in CHO cells incubated for 1 hr by fluorescence analysis. The experiment is classed as cell-based. In a few lines: (§1)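 Live confluent CHO cells expressing A1AR or A3AR were washed into HEPES-buffered saline, pH 7.4. Increasing concentrations of competitor were added with 25 nM fluorescent xanthine ligand CA200645 and incubated 1 h at 37°C, then imaged for total intensity. IC50 was converted to Ki by Cheng-Prusoff using ligand KD 17.0 nM (A1) or 3.11 nM (A3). Values are mean of n experiments run in duplicate.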

Experiment [1] has as its target T2, Adenosine receptor A3 (Homo sapiens, UniProt P0DMS8). Nature of the experiment: Displacement of CA200645 from human adenosine A3 receptor expressed in CHO CRE-SPAP cells incubated for 1 hr by fluorescence analysis. Format: cell-based. In a few lines:
as §1

Experiment [2] concerns the target Adenosine receptors; A1 & A3 (Homo sapiens) (UniProt P30542+P0DMS8). The experiment is described as follows: Selectivity ratio of Ki for human adenosine A1 receptor expressed in CHO cells to Ki for human adenosine A3 receptor expressed in CHO CRE-SPAP cells. The experiment is classed as functional, cell-based. Put shortly: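 Ratio of Ki at A1AR to Ki at A3AR. Both Ki values come from the live-cell CA200645 competition assay (25 nM tracer, 1 h, 37°C), with Cheng-Prusoff correction using KD 17.0 nM (A1) and 3.11 nM (A3).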

Experiment [3] has as its target T3, Adenosine receptor A2a (Homo sapiens, UniProt P29274). The experiment is described as follows: Displacement of [3H]-ZM241385 from human adenosine A2A receptor expressed in HeLa cells at 10 uM. The experiment is classed as cell-based. In a few lines:
(§2)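 Human A2AAR expressed in transfected HeLa cells, with [3H]-ZM241385 as radioligand. Percent inhibition was measured at a single 10 µM concentration. Ki was determined only where displacement exceeded 50% at 10 µM.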

Experiment [4] has as its target T2, Adenosine receptor A3. Nature of the experiment: Competitive antagonist activity at YFP linked human adenosine A3 receptor expressed in CHO CRE-SPAP cells assessed as inhibition of NECA-induced receptor internalization preincubated for 30 mins followed by addition of NECA measured after 60 mins by H33342 staining-based fluorescence analysis. The experiment is classed as cell-based. In a few lines:
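Cells stably expressing YFP-tagged A3AR, serum-free DMEM/F12 with 2 mM L-glutamine, preincubated 30 min at 37°C with a fixed 10 µM antagonist or with medium only. Rising NECA concentrations were then added for 60 min. Cells were fixed in 3% paraformaldehyde, nuclei stained with H33342 and imaged confocally. Read-out was YFP granule count per cell. Antagonist KD came from the Gaddum dose-ratio equation, n=5 run in triplicate.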

The subject of a further experiment is HeLa. Nature of the experiment: Selectivity ratio of Ki for human adenosine A2A receptor expressed in HeLa cells to Ki for human adenosine A3 receptor expressed in CHO CRE-SPAP cells. Format: cell-based.
The target in experiment [5] is T3, Adenosine receptor A2a. Nature of the experiment: Displacement of [3H]-ZM241385 from human adenosine A2A receptor expressed in HeLa cells. Format: cell-based. In a few lines:
as §2

Calls of active or inactive are those of the source. The calls are words filed in the database; no cut-off is given here.

T2 sequence (P0DMS8 whole entry, looked up): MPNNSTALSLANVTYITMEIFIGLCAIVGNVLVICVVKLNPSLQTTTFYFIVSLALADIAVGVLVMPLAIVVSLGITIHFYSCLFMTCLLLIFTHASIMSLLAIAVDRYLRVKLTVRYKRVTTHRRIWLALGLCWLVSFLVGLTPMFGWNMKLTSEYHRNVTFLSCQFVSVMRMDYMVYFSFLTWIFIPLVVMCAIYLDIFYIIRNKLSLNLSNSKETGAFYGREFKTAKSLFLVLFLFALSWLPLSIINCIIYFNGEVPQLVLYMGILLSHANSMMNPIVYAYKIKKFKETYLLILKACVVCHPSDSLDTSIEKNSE
T3 sequence (P29274 whole entry): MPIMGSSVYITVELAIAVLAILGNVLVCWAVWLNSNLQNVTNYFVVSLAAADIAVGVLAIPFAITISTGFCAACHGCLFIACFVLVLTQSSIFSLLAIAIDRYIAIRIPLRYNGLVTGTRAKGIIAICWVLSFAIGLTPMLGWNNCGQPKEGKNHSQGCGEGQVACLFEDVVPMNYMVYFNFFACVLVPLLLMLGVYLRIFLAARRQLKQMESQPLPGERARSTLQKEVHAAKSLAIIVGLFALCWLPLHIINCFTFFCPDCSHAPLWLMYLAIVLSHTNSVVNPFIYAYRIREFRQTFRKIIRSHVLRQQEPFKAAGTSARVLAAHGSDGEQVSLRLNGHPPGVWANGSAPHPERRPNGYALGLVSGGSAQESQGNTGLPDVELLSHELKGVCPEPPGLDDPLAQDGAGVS

As to `O=C(Nc1nc2c(s1)CCC2)c1cc2ccccc2s1`, the Ki at Adenosine receptor A1 is 2.82 µM; at Adenosine receptor A3 [1] (read-out: pKi (converted)) it was 380 nM. Also, in experiment [2], the Ratio Ki turned out to be 5.
The like results for `CCc1cc2c(O)ncnc2s1` were, in that order, 75.9 µM, 13500 nM and 6.
For `O=c1[nH]c(-c2ccco2)nc2scc(-c3ccco3)c12`, the Ki is 0.347 µM on Adenosine receptor A1 and 138 nM at Adenosine receptor A3 [1] (read-out: pKi (converted)). Further, in experiment [2], the Ratio Ki was 2.
As to `Cc1sc2nc(-c3ccoc3)[nH]c(=O)c2c1C`, the figures for the Ki on Adenosine receptor A1 and on Adenosine receptor A3 [1] (read-out: pKi (converted)) were 1.95 µM and 398 nM, respectively. In addition, the Ratio Ki in experiment [2] is 4.
As for `CCc1cc2c(O)nc(N3CCCC3)nc2s1`, the outcome on Adenosine receptor A2a [3] was inactive. On Adenosine receptor A1 (cho), this compound gave a pKi above 4. For the same compound, the Ki on Adenosine receptor A3 [1] (read-out: pKi (converted)) was 2290 nM. In addition, the Ratio Ki in experiment [2] was above 38.
Take `O=C(Nc1nc2ccccc2s1)c1cc2ccccc2s1`: the values for the Ki on Adenosine receptor A1 and on Adenosine receptor A3 [1] (read-out: pKi (converted)) were 6.17 µM and 331 nM, respectively. Further, in experiment [2], the Ratio Ki was 16.
On to `CCc1cc2c(=O)[nH]c(-c3ccoc3)nc2s1`, for which the outcome at Adenosine receptor A2a [3] was inactive. The Ki at Adenosine receptor A1 was 56.2 µM; at Adenosine receptor A3 [1] (read-out: pKi (converted)), 550 nM. The Kd at Adenosine receptor A3 [4] was 741 nM. Besides, the Ratio Ki in experiment [2] came to 102.
As for `COc1cccc2sc(NC(=O)c3cc4ccccc4s3)nc12`, the results for the Ki at Adenosine receptor A1, on Adenosine receptor A3 [1] (read-out: Ki) and on Adenosine receptor A3 [1] (read-out: pKi (converted)) were 3.09 µM, 120 nM and 110 nM, respectively. The Ratio Ki in experiment [2] worked out at 34.
As to `O=C(Nc1ccc2[nH]ncc2c1)c1ccc[nH]1`, the Ki at Adenosine receptor A1 was 3.16 µM; at Adenosine receptor A3 [1] (read-out: pKi (converted)), 2400 nM. Also, the Ratio Ki in experiment [2] is 1.2.
Take `O=C(Nc1nc(C2CC2)cs1)c1cc2ccccc2s1`: the Ratio Ki with HeLa was 72; in experiment [2], 101. Further, the Ki at Adenosine receptor A2a [5] is 2900 nM; on Adenosine receptor A1 it was 3.72 µM; on Adenosine receptor A3 [1] (read-out: Ki), 40 nM; at Adenosine receptor A3 [1] (read-out: pKi (converted)), 33.9 nM. Moreover, at Adenosine receptor A3 [4], the Kd was 741 nM.
Turning to `CC(C)(C)C(=O)Nc1nc(C2CC2)cs1`, the figures for the Ki on Adenosine receptor A1 and on Adenosine receptor A3 [1] (read-out: pKi (converted)) were 12.3 µM and 4900 nM, respectively. Also, in experiment [2], the Ratio Ki was 2.
With `O=C(Nc1nc(C2CC2)cs1)c1ccoc1`, on Adenosine receptor A2a [3], the outcome was inactive. Moreover, the values for the Ki on Adenosine receptor A1, at Adenosine receptor A3 [1] (read-out: Ki) and at Adenosine receptor A3 [1] (read-out: pKi (converted)) were 2.95 µM, 120 nM and 105 nM, respectively. The Ratio Ki in experiment [2] came out at 29.
Take `CCc1cc2c(O)nc(-c3ccncc3)nc2s1`: the Ki at Adenosine receptor A1 was 22.9 µM; on Adenosine receptor A3 [1] (read-out: pKi (converted)) it was 2000 nM. Besides, the Ratio Ki in experiment [2] came to 14.
Turning to `CCc1cc2c(=O)[nH]c(C3CC3)nc2s1`, the figures for the Ki on Adenosine receptor A1 and at Adenosine receptor A3 [1] (read-out: pKi (converted)) were 61.7 µM and 1820 nM, respectively. In experiment [2], the Ratio Ki was determined as 70.
As to `CSc1sc(NC(=O)C=C(C)C)nc1C`, the Ki at Adenosine receptor A1 is 29.5 µM; at Adenosine receptor A3 [1] (read-out: pKi (converted)) it was 2190 nM. The Ratio Ki in experiment [2] turned out to be 24.
